Source: ChEMBL document CHEMBL3352261, “Discovery of inhibitors of the mitotic kinase TTK based on N-(3-(3-sulfamoylphenyl)-1H-indazol-5-yl)-acetamides and carboxamides” (Bioorg Med Chem, 2014)
pIC50: −log10 of the molar value.

Legend:
[1] = molecular target: Serine/threonine-protein kinase PLK3 (Homo sapiens, UniProt Q9H4B4); assay: Inhibition of PLK3 (unknown origin) by FRET-based homogenous assay
[2] = molecular target: Cytochrome P450 3A4 (Homo sapiens, UniProt P08684); assay: Inhibition of CYP3A4 in supersomes (unknown origin) using Dibenzylfluorescein as substrate after 10 mins; type: ADME
[3] = molecular target: Cytochrome P450 2C19 (Homo sapiens, UniProt P33261); assay: Inhibition of CYP2C19 in supersomes (unknown origin) using MFC as substrate after 30 mins; type: ADME
[4] = molecular target: Serine/threonine-protein kinase PLK2 (Homo sapiens, UniProt Q9NYY3); assay: Inhibition of PLK2 (unknown origin) by FRET-based homogenous assay
[5] = molecular target: T1, Serine/threonine-protein kinase PLK4 (Homo sapiens, UniProt O00444); assay: Inhibition of GST-tagged human PLK4 (1-391 residues) phosphorylation by ELISA
T1 sequence (O00444 whole entry): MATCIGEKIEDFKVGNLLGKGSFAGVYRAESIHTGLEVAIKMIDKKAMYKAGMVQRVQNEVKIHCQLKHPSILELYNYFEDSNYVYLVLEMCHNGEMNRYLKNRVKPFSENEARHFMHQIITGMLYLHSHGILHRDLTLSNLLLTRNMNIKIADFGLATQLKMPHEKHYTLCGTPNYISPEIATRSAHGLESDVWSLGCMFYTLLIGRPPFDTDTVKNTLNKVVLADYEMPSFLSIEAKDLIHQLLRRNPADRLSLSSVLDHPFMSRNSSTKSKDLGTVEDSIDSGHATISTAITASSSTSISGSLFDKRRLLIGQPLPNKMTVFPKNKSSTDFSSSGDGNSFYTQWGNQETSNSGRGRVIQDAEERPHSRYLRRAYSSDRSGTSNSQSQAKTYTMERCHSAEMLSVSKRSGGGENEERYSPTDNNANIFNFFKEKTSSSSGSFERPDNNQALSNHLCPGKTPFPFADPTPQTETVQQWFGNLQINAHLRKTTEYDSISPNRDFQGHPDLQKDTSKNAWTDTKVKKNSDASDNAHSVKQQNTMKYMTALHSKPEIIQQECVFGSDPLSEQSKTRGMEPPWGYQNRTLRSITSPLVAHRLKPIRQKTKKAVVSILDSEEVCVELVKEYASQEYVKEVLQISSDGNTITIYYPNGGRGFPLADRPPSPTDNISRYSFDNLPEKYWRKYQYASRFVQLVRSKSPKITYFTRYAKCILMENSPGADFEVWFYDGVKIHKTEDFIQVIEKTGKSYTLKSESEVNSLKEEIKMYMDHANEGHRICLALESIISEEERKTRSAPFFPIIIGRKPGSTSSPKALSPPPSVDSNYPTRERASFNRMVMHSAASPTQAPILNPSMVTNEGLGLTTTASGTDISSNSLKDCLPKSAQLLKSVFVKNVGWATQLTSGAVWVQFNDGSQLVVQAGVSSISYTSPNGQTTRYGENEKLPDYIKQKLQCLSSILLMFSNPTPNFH

[6] = molecular target: Serine/threonine-protein kinase Chk2 (Homo sapiens, UniProt O96017); assay: Inhibition of CHK2 (unknown origin) by FRET-based homogenous assay
[7] = molecular target: Cytochrome P450 2C9 (Homo sapiens, UniProt P11712); assay: Inhibition of CYP2C9 in supersomes (unknown origin) using MFC as substrate after 30 mins; type: ADME
[8] = tested on: HCT-116; assay: Antitumor activity against human HCT116 cells xenografted in SCID mouse assessed as tumor growth inhibition administered ip qd for 18 days; type: functional, organism-based
Procedure, shortened: (§1)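 Mice bore HCT116 tumour xenografts. Arms were dosed IP at 12.5 or 25 mg/kg QD, or at 12.5 mg/kg BID. The reference arm received 5-fluorouracil IP at 15 mg/kg daily. Tumour volume was compared with a negative control group to give percent tumour growth inhibition. Body weight was monitored in all arms.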

[9] = AUC in SCID mouse at 25 mg/kg, po; type: ADME, organism-based; design: dose 25 mg/kg, route oral; settings: plasma
Procedure, shortened: (§2)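 Mice were dosed at 25 mg/kg by the IP or the PO route. Drug levels were measured in plasma, and Cmax (µg/mL) and AUC (µg h/mL) were derived for each route.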

[10] = Cmax in SCID mouse at 25 mg/kg, ip; type: ADME, organism-based; design: dose 25 mg/kg, route intraperitoneal; settings: in vivo; procedure, shortened: as §2
[11] = Antitumor activity against human HCT116 cells xenografted in SCID mouse assessed as tumor growth inhibition at 12.5 mg/kg, ip bid for 18 days; type: functional; settings: HCT-116, ip, 432 h, route intraperitoneal, read-out: TGI; procedure, shortened: as §1
[12] = Antitumor activity against human HCT116 cells xenografted in SCID mouse assessed as tumor growth inhibition at 25 mg/kg, ip qd for 18 days; type: functional; settings: HCT-116, ip, 432 h, route intraperitoneal, read-out: TGI; procedure, shortened: as §1
[13] = tested on: Mus musculus; assay: Toxicity in SCID mouse assessed as body weight loss at 15 mg/kg, ip qd for 5 days; type: organism-based; design: dose 15 mg/kg, route intraperitoneal; settings: in vivo, 120 h; procedure, shortened: as §1
[14] = Antitumor activity against human HCT116 cells xenografted in SCID mouse assessed as tumor growth inhibition at 12.5 mg/kg, ip qd for 18 days; type: functional; settings: HCT-116, ip, 432 h, route intraperitoneal, read-out: TGI; procedure, shortened: as §1
[15] = tested on: Mus musculus; assay: Toxicity in SCID mouse assessed as body weight loss at 12.5 mg/kg, ip bid for 18 days; type: organism-based; design: dose 12.5 mg/kg, route intraperitoneal; settings: in vivo, 432 h; procedure, shortened: as §1
[16] = Cmax in SCID mouse at 25 mg/kg, po; type: ADME, organism-based; design: dose 25 mg/kg, route oral; settings: in vivo; procedure, shortened: as §2
[17] = tested on: Mus musculus; assay: Toxicity in SCID mouse assessed as mortality at 25 mg/kg, ip bid for 18 days; type: organism-based; design: dose 25 mg/kg, route intraperitoneal; settings: in vivo, 432 h
[18] = AUC in SCID mouse at 25 mg/kg, ip; type: ADME, organism-based; design: dose 25 mg/kg, route intraperitoneal; settings: plasma; procedure, shortened: as §2
[19] = tested on: Mus musculus; assay: Toxicity in SCID mouse assessed as body weight loss at 12.5 mg/kg, ip qd for 18 days; type: organism-based; design: dose 12.5 mg/kg, route intraperitoneal; settings: in vivo, 432 h; procedure, shortened: as §1

Chain of Cytochrome P450 3A4 (P08684 whole entry): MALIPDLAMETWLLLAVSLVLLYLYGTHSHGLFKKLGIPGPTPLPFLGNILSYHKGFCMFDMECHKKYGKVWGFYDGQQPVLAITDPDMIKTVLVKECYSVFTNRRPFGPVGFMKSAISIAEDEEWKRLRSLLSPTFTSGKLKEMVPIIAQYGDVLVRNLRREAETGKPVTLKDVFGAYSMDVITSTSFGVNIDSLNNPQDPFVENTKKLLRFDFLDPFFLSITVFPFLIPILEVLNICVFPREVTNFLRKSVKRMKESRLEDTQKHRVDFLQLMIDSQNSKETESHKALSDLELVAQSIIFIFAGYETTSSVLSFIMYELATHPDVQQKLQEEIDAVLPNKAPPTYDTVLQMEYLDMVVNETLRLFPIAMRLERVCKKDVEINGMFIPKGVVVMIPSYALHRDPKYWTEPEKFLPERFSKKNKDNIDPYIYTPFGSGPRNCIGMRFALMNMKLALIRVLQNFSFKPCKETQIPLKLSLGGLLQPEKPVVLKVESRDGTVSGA
Chain of Serine/threonine-protein kinase Chk2 (O96017 whole entry): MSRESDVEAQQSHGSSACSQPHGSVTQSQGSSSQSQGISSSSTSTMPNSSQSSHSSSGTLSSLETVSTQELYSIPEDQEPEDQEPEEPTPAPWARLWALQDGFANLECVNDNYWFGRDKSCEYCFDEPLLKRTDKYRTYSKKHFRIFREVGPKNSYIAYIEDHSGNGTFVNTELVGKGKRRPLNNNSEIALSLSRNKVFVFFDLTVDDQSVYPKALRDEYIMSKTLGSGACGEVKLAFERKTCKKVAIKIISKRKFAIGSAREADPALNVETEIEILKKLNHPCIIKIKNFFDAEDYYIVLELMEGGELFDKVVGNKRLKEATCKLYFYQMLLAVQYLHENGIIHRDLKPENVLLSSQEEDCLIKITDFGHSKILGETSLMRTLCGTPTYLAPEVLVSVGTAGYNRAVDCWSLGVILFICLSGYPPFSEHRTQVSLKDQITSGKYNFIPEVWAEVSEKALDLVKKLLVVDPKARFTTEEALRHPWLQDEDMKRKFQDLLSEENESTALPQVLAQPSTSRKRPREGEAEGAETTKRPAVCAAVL
Chain of Cytochrome P450 2C19 (P33261 whole entry): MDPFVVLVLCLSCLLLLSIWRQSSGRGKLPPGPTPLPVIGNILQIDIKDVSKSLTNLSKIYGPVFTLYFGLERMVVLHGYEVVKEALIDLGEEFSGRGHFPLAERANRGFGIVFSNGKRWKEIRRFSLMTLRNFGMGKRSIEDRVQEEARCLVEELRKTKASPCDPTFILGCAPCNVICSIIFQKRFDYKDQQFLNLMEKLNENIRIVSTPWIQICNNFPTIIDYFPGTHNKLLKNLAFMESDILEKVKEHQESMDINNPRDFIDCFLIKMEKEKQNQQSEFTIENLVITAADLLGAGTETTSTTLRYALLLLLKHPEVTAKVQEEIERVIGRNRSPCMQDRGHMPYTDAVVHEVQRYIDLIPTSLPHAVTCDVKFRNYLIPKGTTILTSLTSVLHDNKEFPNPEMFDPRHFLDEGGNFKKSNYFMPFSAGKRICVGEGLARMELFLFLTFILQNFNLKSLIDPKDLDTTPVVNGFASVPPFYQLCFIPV
Chain of Cytochrome P450 2C9 (P11712 whole entry): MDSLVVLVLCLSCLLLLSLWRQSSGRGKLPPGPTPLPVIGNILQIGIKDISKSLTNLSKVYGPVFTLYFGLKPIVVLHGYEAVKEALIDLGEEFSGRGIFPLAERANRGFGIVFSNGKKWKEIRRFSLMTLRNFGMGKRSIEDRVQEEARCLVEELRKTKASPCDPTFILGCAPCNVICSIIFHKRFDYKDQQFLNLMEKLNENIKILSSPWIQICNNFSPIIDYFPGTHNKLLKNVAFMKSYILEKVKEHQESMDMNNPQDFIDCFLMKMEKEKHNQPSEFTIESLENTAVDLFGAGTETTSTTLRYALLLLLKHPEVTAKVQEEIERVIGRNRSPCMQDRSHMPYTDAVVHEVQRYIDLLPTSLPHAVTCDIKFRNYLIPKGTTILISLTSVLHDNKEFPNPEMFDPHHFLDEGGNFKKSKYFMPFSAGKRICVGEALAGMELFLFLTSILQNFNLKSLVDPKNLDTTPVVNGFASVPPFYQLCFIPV
Chain of Serine/threonine-protein kinase PLK3 (Q9H4B4 whole entry): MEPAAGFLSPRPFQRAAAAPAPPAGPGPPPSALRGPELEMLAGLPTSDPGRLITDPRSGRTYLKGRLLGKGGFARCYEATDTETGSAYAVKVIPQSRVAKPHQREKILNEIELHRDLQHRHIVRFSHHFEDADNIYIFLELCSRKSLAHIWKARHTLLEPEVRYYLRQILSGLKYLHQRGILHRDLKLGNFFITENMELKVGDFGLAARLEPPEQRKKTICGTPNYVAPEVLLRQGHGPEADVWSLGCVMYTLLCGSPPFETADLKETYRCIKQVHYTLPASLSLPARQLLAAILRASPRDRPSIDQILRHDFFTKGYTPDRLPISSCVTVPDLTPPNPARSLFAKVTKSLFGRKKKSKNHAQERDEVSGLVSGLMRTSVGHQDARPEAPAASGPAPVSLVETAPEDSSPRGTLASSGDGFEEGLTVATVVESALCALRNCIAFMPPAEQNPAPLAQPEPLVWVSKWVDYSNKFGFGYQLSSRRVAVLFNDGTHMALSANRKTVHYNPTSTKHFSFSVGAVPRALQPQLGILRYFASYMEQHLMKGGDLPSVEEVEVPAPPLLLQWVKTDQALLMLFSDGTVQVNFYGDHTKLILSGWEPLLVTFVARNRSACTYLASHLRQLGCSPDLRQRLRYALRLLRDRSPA
Chain of Serine/threonine-protein kinase PLK2 (Q9NYY3 whole entry, the tested form may be a part): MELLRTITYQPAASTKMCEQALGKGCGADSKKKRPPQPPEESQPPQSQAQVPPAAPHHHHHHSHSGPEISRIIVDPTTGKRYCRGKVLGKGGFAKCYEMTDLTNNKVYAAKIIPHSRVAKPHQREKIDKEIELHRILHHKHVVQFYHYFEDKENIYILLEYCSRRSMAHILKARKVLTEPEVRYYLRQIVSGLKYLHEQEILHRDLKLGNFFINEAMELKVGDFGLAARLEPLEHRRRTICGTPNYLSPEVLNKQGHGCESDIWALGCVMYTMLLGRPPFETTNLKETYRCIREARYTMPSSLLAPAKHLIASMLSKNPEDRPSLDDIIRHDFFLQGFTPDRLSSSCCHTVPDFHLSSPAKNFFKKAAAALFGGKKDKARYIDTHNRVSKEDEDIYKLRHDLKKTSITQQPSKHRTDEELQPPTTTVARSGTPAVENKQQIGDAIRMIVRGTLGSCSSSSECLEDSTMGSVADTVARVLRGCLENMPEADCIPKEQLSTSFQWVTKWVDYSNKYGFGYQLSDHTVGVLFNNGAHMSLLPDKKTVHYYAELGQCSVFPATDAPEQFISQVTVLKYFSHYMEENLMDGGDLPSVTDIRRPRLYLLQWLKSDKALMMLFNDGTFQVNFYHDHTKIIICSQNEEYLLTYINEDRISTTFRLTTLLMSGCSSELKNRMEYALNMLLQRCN

| SMILES | pIC50 [1] | pIC50 [2] | pIC50 [3] | pIC50 [4] | pIC50 [5] | pIC50 [6] | pIC50 [7] | TGI [8] | AUC [9] [ng·h/mL] | Cmax [10] [ng/mL] | inhibition in vivo at 12.5 mg/kg [11] [%] | inhibition in vivo at 25 mg/kg [12] [%] | Activity [13] | inhibition in vivo at 12.5 mg/kg [14] [%] | Activity [15] | Cmax [16] [ng/mL] | Activity [17] | AUC [18] [ng·h/mL] | Activity [19] |
| --- | --- | --- | --- | --- | --- | --- | --- | --- | --- | --- | --- | --- | --- | --- | --- | --- | --- | --- | --- |
| NS(=O)(=O)c1cccc(-c2n[nH]c3ccc(NC(=O)C(c4ccsc4)N4CCCC4)cc23)c1 (racemic) | < 4.30 | < 6.00 | 5.28 | 5.00 | 7.05 | 7.00 | 6.05 |  |  |  |  |  |  |  |  |  |  |  |  |
| CCc1ccccc1C(C(=O)Nc1ccc2[nH]nc(-c3cccc(S(N)(=O)=O)c3)c2c1)N(C)C (racemic) |  | 5.54 | 5.64 |  | 7.08 | 6.38 | 5.60 | Dose-dependent effect | 140 | 4800 | 46 | 66 | Non-toxic | 10 | Non-toxic | 130 | Toxic | 3000 | Non-toxic |
